ABHD5 PLIN5 PPI = blocks binding of human ABHD5 to perilipin-5; Split G. princeps luciferase complementation, luminescence, 4 h; inhibition, % at 4 µM; hit rate 0.78% among 360,000;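 active = inhibition above the mean inhibition across every tested compound plus 3 SD, cut at about 22% in these data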;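 note: 0% = DMSO only wells and the 100% control is not disclosed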
UHRF1 MBD2 ctr = human UHRF1 methylated DNA binding inhibitors; UHRF1 binding to methylated oligo, TR-FRET; inhibition, % at 4.4 µM; hit rate 0.75% among 370,000; AID 687016; in the data active = inhibition above about 21%;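 note: UHRF1 SRA domain binding a hemimethylated CpG hairpin DNA probe; 0% = median of test compound wells and 100% = reference inhibitor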
Target sequence (Q96T88 whole entry, looked up, the tested form may be a part): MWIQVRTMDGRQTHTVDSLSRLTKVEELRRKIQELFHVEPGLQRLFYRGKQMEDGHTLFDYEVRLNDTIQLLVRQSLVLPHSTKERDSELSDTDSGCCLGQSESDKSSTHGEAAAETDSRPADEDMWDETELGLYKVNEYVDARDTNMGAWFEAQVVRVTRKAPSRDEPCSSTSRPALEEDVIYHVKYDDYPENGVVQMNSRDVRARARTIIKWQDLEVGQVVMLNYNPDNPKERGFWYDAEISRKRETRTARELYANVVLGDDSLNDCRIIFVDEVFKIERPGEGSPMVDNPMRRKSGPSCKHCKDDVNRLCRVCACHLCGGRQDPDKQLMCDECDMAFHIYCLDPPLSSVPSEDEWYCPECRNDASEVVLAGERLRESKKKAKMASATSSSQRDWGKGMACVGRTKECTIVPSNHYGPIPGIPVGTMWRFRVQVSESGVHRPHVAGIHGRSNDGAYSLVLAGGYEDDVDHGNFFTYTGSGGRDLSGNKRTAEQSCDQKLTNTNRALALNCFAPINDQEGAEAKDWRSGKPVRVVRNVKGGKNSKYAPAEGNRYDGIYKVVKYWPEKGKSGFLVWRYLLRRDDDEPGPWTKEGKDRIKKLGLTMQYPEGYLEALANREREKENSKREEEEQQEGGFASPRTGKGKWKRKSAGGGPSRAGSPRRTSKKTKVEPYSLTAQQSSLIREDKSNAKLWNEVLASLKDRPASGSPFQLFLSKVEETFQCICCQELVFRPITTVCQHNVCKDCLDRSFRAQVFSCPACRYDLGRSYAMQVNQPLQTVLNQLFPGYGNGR
B2AR ag = activates human beta-2 adrenergic receptor causing internalization. response, % (no concentration beside the values). P07550. hit rate 0.43% among 340,000. Am2.2-beta2AR cells, FAP receptor internalization, flow cytometry;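 active = response above a set limit, near 3 SD of response in nonfluorescent compounds, cut at about 42% in these data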
MBD2 inh = MBD2-methylated oligo binding inhibition | Q9UBB5 | TR-FRET, MBD2 binding to methylated oligonucleotide | inhibition, % at 4.4 µM | hit rate 0.31% among 370,000; in the data active = inhibition above about 13%
Arr AP2 block = inhibitors of human beta-arrestin and AP2 interaction. inhibition, % at 10 µM. hit rate 0.31% among 340,000. AID 504490. FITC-arrestin peptide / GST-AP2 beads, flow cytometry; AP2 beta2 appendage carries R879A mutation;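 active = inhibition above a set limit, near 3 SD of compounds lacking own fluorescence, cut at about 54% in these data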;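 note: plate controls were DMSO wells for no effect and 5 µM unlabelled arrestin peptide for full effect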
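system = GST-tagged AP2 beta2-adaptin appendage (R879A) on 4 µm glutathione beads | reagent = FITC-labelled arrestin peptide probe, 50 nM final | schedule = compound with beads 12 min RT, then probe 1 h RT | signal = HyperCyt-sampled flow cytometry, FL1 channel, ex 488/em 535 nm | read-out = percent response from loss of bead-bound FITC fluorescence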
Rin1-Abl PPI inh = blocks binding of human Rin1 to Abl; inhibition, % at 7.35 µM; TR-FRET Rin1/Abl binding, biochemical; hit rate 0.4% among 360,000; P00519+Q13671; in the data active = inhibition above about 5%, passing the limit was not always enough
Arr-AP2 CP1 = inhibitors of human beta-arrestin and AP2 interaction. shares compounds with Arr AP2 block. GST-AP2 beads, FITC arrestin peptide binding, flow cytometry; GST-fused beta2-adaptin appendage, R879A mutant. inhibition, % at 10 µM. hit rate 2% among 1,300;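 active = inhibition above a set limit, roughly 3 SD of non-fluorescent compound noise, cut at about 38% in these data; inactive = inhibition at or below that limit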;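 note: loss of bead fluorescence from 50 nM FITC arrestin peptide bound to appendage; 0% = negative control wells and 100% = excess unlabelled arrestin peptide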
GST-FITC bead = GST-GSH bead binding interference, counter-screen. shares compounds with Arr AP2 block. GST-fluorescein binding to GSH beads, fluorescence. inhibition, % at 10 µM. hit rate 2% among 1,300;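 active = inhibition above 50%, about 3 SD of the inhibition seen with non-fluorescent compounds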;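 note: fluorescein maleimide labelled GST captured on 4 micron glutathione beads; higher means more loss of bead fluorescence from quenching or blocked binding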
* hit, by the source's call; nt = no result shown. Rows were chosen to be rich in hits. Some 2.5% of all compounds tested hit in one or more screens of this group.

SMILES	ABHD5 PLIN5 PPI	UHRF1 MBD2 ctr	B2AR ag	MBD2 inh	Arr AP2 block	Rin1-Abl PPI inh	Arr-AP2 CP1	GST-FITC bead
Cc1cc(C(=O)Nc2cccnc2)on1	3	0	1	1	4	2	nt	nt
CCn1c(=O)n(CC)c2cc(N3CCCC3)c(NC(=O)c3ccccc3)cc21	8	2	-7	-1	8	2	-2	9
CC(=O)Nc1ccc(S(=O)(=O)N2c3ccccc3NC(=O)CC2C)c(Cl)c1 (centres undefined)	3	2	0	-1	54*	1	-18	-1
Cc1ccc(C2=C(c3ccc([N+](=O)[O-])cc3)C(=O)OC2)cc1C	0	-1	6	-4	54*	2	-5	0
COc1ccc(NC(=O)CSCC(=O)Nc2ccc(S(=O)(=O)N3CCCCC3)cc2)cc1	8	-3	3	-6	57*	0	-12	-8
O=C(c1ccco1)N1CCC(Oc2cccnc2)CC1	nt	-1	nt	-6	nt	nt	nt	nt
CCCCNS(=O)(=O)/C=C/c1cc(C)ccc1CNC(=O)OC(C)(C)C	nt	-3	nt	5	nt	nt	nt	nt
c1ccc(-c2cnnc(SCc3cn4cccnc4n3)n2)cc1	2	-2	-8	0	60*	-2	-2	-1
CSCCC(NC(=O)C1CCC(C)CC1)C(=O)OCC(=O)c1ccc(Cl)cc1 (centres undefined)	9	3	3	-1	106*	0	10	-1
CCCCN1CCN(C(=O)Cn2c(=O)c3ccccc3n(CC)c2=O)CC1	nt	0	nt	-3	nt	nt	nt	nt
COc1cccc(C2C(C#N)=C(N)OC(C(C)(C)C)=C2C#N)c1 (centres undefined)	1	0	5	4	93*	0	-8	-6
COc1ccc(COC[C@H](C)N2C[C@@H](C)[C@H](CN(C)S(=O)(=O)c3ccc(F)cc3)OCCCC[C@H](C)Oc3ccc(NC(=O)Nc4ccccc4)cc3C2=O)cc1	nt	4	nt	2	nt	nt	nt	nt
Cc1cc(C)cc(NC(=O)C(=O)NCC2CCCN2S(=O)(=O)c2cccs2)c1 (centres undefined)	7	-1	-1	-3	69*	0	2	-8
C=CCn1c(SCC(=O)Nc2ccccc2-c2ccccc2)nnc1-c1ccc(Cl)cc1	nt	4	nt	3	nt	nt	nt	nt
CNc1cccc2c1C(=O)c1ccccc1C2=O	9	4	2	-8	67*	-8	3	3
Nc1[nH]c(C(=O)c2ccccc2)c(-c2cccc3ccccc23)c1C(=O)c1c(-c2ccccc2)[nH]c2ccccc12	nt	2	nt	2	nt	nt	nt	nt
FC(F)(F)c1cc(C(F)(F)F)c2ccc(Oc3ccccc3)nc2n1	8	3	-17	3	5	-1	nt	nt
CCOC(=O)C1CCN(c2cc3c(cc2NC(=O)c2ccc(OC)c(OC)c2)n(C)c(=O)n3C)CC1	2	0	17	0	28	3	6	-8
COc1ccc(OC)c(CN2C(=O)CCCCC2(C)c2nnnn2C2CCCC2)c1 (centres undefined)	nt	-3	nt	-4	nt	nt	nt	nt
O=S1(=O)c2ccc(Br)cc2OC[C@@H](Cc2ccccc2)N1Cc1cn(Cc2ccccc2)nn1	nt	0	nt	2	nt	nt	nt	nt
COc1ccc(C2C(C(=O)Nc3ccc(C)c(C)c3)CCC(=O)N2c2ccc(OC)cc2)cc1 (centres undefined)	nt	-4	nt	-8	nt	nt	nt	nt
CCCn1nnc(NC(=O)Cc2ccc(Cl)cc2)n1	0	-1	-4	0	0	1	nt	nt
COc1ccc(NC(=O)/C(C#N)=C\C=C\c2ccco2)cc1	7	3	-6	2	72*	-1	-11	2
CCOC(=O)[C@]12CCCC=C1N(CCCOC)C(=O)[C@@H]2CC(=O)N1CCCCC1	nt	0	nt	4	nt	nt	nt	nt
CCCCCCCC[n+]1cccc2c3ccccc3ccc21	17	-4	-5	4	-13	-6	nt	nt
SMILES	ABHD5 PLIN5 PPI	UHRF1 MBD2 ctr	B2AR ag	MBD2 inh	Arr AP2 block	Rin1-Abl PPI inh	Arr-AP2 CP1	GST-FITC bead
CCn1c(=O)n(CC)c2cc(N3CCCC3)c(NC(=O)c3ccccc3F)cc21	2	3	18	2	7	4	-2	-8
COc1cc(C2C(C#N)=C(N)OC3=C2C(=O)CC(C)(C)C3)c([N+](=O)[O-])cc1OC (centres undefined)	-14	-7	9	-7	17	3	nt	nt
COCCCNC(=O)C[C@H]1C[C@@]2(C(=O)OC)C(=C[C@H](C3CCCC3)O[C@@H]2C)N(CCc2ccc(OC)c(OC)c2)C1=O	nt	0	nt	-1	nt	nt	nt	nt
COc1ccc(/C(C)=N\NC(=O)c2ccco2)cc1	nt	0	nt	0	nt	nt	nt	nt
CCOC(=O)C1CCN(c2cc3c(cc2NC(=O)c2ccccc2)n(C)c(=O)n3C)CC1	-11	-2	4	3	11	-1	18	-2
Cc1cc(NC(=O)C2CCCCC2)n(-c2nc3ccccc3[nH]2)n1	-5	-2	-6	0	-4	-1	nt	nt
O=C(O)CCc1ccc(-c2cccs2)n1Cc1ccco1	18	3	14	2	34	1	nt	nt
CCOC(=O)Cc1nc(N2CCN(Cc3cccc4c3OCO4)CC2)c2c(C)c(C(=O)OCC)sc2n1	nt	0	nt	-2	nt	nt	nt	nt
Cc1ccc(C)c(N2CCN(C3CCCCC3NS(=O)(=O)c3ccccc3)CC2)c1 (centres undefined)	-9	nt	15	nt	57*	-2	1	-15
COc1ccc(CN[C@@H]2CC[C@@]34CCCN3C(=O)CCC[C@H]4C2)cc1	nt	4	nt	0	nt	nt	nt	nt
CCN(CC)S(=O)(=O)c1ccc(C(=O)Nc2ccc(Cc3ccncc3)cc2)cc1	2	-2	14	0	56*	-1	7	-6
c1ccc(C2CCC3(CC2)CCC3NCc2cccs2)cc1 (centres undefined)	nt	-2	nt	0	nt	nt	nt	nt
Cc1c(N(C(=O)Nc2ccccc2)C2=NCC(C)S2)c(=O)n(-c2ccccc2)n1C (centres undefined)	1	-1	-10	12	98*	1	-3	-1
CC(c1ccccc1)n1c(Cn2ncc3ccccc3c2=O)n[nH]c1=S (centres undefined)	-1	2	3	0	54*	-1	-11	-3
CC(=O)Nc1nc2ncccn2c1-c1ccc(F)c(F)c1	nt	-1	nt	5	nt	nt	nt	nt
COc1ccc(NC(=O)CCCC(=O)c2ccccc2)cc1OC	1	2	-1	-3	61*	-1	-7	-7

Screens deposited in PubChem BioAssay by several laboratories.
